Source: ChEMBL document CHEMBL5247578, “Effective synthesis of benzimidazoles-imidazo[1,2-a]pyrazine conjugates: A comparative study of mono-and bis-benzimidazoles for antitumor activity” (Eur J Med Chem, 2019)

Experiments:
SF-539 = experiment: Antiproliferative activity against human SF-539 cells assessed as cell growth inhibition at 10 uM incubated for 48 hrs by sulforhodamine B assay relative to control; format: functional
Procedure, shortened: (§1)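 NCI-60 single-dose screen at 10^-5 M. Cells grown in RPMI 1640 with 5% FBS and 2 mM L-glutamine, plated at 5,000–40,000 cells/well, and preincubated 24 h. Drug (DMSO stock) added and incubated 48 h at 37 °C, 5% CO2. Adherent cells fixed with cold TCA, stained with 0.4% SRB in 1% acetic acid, dye solubilized in 10 mM trizma base, A515 read. Percent growth taken against time-zero and untreated control.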

NCI-H226 = experiment: Antiproliferative activity against human NCI-H226 cells assessed as cell growth inhibition at 10 uM incubated for 48 hrs by sulforhodamine B assay relative to control; format: functional; procedure, shortened: as §1
MCF7 = experiment: Antiproliferative activity against human MCF7 cells assessed as cell growth inhibition at 10 uM incubated for 48 hrs by sulforhodamine B assay relative to control; format: functional; procedure, shortened: as §1
[1] = n-Octanol/phosphate buffer partition coefficient, logP of the compound at pH 7.4 incubated for 85 mins by shake-flask method; format: physicochemical
Procedure, shortened: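 Octanol–water partition by shake-flask: n-octanol with 0.15 M phosphate buffer pH 7.4 at 10:1 volumes. Buffer-phase absorbance read before mixing, then shaken 50 min and centrifuged at 2500 rpm for 35 min. Buffer absorbance read again; P = (Ai−Af)/Af × Vw/Vo.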

UO-31 = experiment: Antiproliferative activity against human UO-31 cells assessed as cell growth inhibition at 10 uM incubated for 48 hrs by sulforhodamine B assay relative to control; format: functional; procedure, shortened: as §1
PC-3 = experiment: Antiproliferative activity against human PC-3 cells assessed as cell growth inhibition at 10 uM incubated for 48 hrs by sulforhodamine B assay relative to control; format: functional; procedure, shortened: as §1
SW-620 = experiment: Antiproliferative activity against human SW620 cells assessed as cell growth inhibition at 10 uM incubated for 48 hrs by sulforhodamine B assay relative to control; format: functional; procedure, shortened: as §1
HCT-15 = experiment: Antiproliferative activity against human HCT-15 cells assessed as cell growth inhibition at 10 uM incubated for 48 hrs by sulforhodamine B assay relative to control; format: functional
Procedure, shortened: (§2)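 NCI-60 one-dose prescreen at 10^-5 M. Cells grown in RPMI 1640 with 5% FBS and 2 mM glutamine, preincubated 24 h, then exposed 48 h at 37 °C. Adherent lines TCA-fixed, SRB-stained, A515 read. Growth percent relative to time-zero and control; negative values mean cell kill.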

786-0 = experiment: Antiproliferative activity against human 786-0 cells assessed as cell growth inhibition at 10 uM incubated for 48 hrs by sulforhodamine B assay relative to control; format: functional
Procedure, shortened: (§3)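 Single-dose NCI-60 prescreen at 10^-5 M. Cells in RPMI 1640 with 5% FBS and 2 mM L-glutamine, seeded 5,000–40,000 cells/well with 24 h preincubation, then drug exposure for 48 h at 37 °C under 5% CO2. Growth read by SRB staining of TCA-fixed cells at 515 nm against time-zero and untreated controls. Negative growth values denote cell kill.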

CCRF-CEM = experiment: Antiproliferative activity against human CCRF-CEM cells assessed as cell growth inhibition at 10 uM incubated for 48 hrs by sulforhodamine B assay relative to control; format: functional; procedure, shortened: as §3
OVCAR-5 = experiment: Antiproliferative activity against human OVCAR-5 cells assessed as cell growth inhibition at 10 uM incubated for 48 hrs by sulforhodamine B assay relative to control; format: functional; procedure, shortened: as §1
SNB-75 = experiment: Antiproliferative activity against human SNB-75 cells assessed as cell growth inhibition at 10 uM incubated for 48 hrs by sulforhodamine B assay relative to control; format: functional; procedure, shortened: as §1
NCI/ADR-RES = experiment: Antiproliferative activity against human NCI/ADR-RES cells assessed as cell growth inhibition at 10 uM incubated for 48 hrs by sulforhodamine B assay relative to control; format: functional; procedure, shortened: as §1
SK-MEL-2 = experiment: Antiproliferative activity against human SK-MEL-2 cells assessed as cell growth inhibition at 10 uM incubated for 48 hrs by sulforhodamine B assay relative to control; format: functional; procedure, shortened: as §1
KM12 = experiment: Antiproliferative activity against human KM12 cells assessed as cell growth inhibition at 10 uM incubated for 48 hrs by sulforhodamine B assay relative to control; format: functional; procedure, shortened: as §1
NCI-H522 = experiment: Antiproliferative activity against human NCI-H522 cells assessed as cell growth inhibition at 10 uM incubated for 48 hrs by sulforhodamine B assay relative to control; format: functional; procedure, shortened: as §1
RXF 393 = experiment: Antiproliferative activity against human RXF 393 cells assessed as cell growth inhibition at 10 uM incubated for 48 hrs by sulforhodamine B assay relative to control; format: functional; procedure, shortened: as §1
HOP-92 = experiment: Antiproliferative activity against human HOP-92 cells assessed as cell growth inhibition at 10 uM incubated for 48 hrs by sulforhodamine B assay relative to control; format: functional; procedure, shortened: as §2
LOX IMVI = experiment: Antiproliferative activity against human LOX IMVI cells assessed as cell growth inhibition at 10 uM incubated for 48 hrs by sulforhodamine B assay relative to control; format: functional; procedure, shortened: as §1
HT-29 = experiment: Antiproliferative activity against human HT-29 cells assessed as cell growth inhibition at 10 uM incubated for 48 hrs by sulforhodamine B assay relative to control; format: functional; procedure, shortened: as §1
SN12C = experiment: Antiproliferative activity against human SN12C cells assessed as cell growth inhibition at 10 uM incubated for 48 hrs by sulforhodamine B assay relative to control; format: functional; procedure, shortened: as §1
RPMI-8226 = experiment: Antiproliferative activity against human RPMI-8226 cells assessed as cell growth inhibition at 10 uM incubated for 48 hrs by sulforhodamine B assay relative to control; format: functional; procedure, shortened: as §1
OVCAR-8 = experiment: Antiproliferative activity against human OVCAR-8 cells assessed as cell growth inhibition at 10 uM incubated for 48 hrs by sulforhodamine B assay relative to control; format: functional; procedure, shortened: as §1
A549 = experiment: Antiproliferative activity against human A549 cells assessed as cell growth inhibition at 10 uM incubated for 48 hrs by sulforhodamine B assay relative to control; format: functional; procedure, shortened: as §3
M14 = experiment: Antiproliferative activity against human M14 cells assessed as cell growth inhibition at 10 uM incubated for 48 hrs by sulforhodamine B assay relative to control; format: functional; procedure, shortened: as §1
HCT-116 = experiment: Antiproliferative activity against human HCT-116 cells assessed as cell growth inhibition at 10 uM incubated for 48 hrs by sulforhodamine B assay relative to control; format: functional; procedure, shortened: as §2
NCI-H460 = experiment: Antiproliferative activity against human NCI-H460 cells assessed as cell growth inhibition at 10 uM incubated for 48 hrs by sulforhodamine B assay relative to control; format: functional; procedure, shortened: as §1
NCI-H23 = experiment: Antiproliferative activity against human NCI-H23 cells assessed as cell growth inhibition at 10 uM incubated for 48 hrs by sulforhodamine B assay relative to control; format: functional; procedure, shortened: as §1
NCI-H322M = experiment: Antiproliferative activity against human NCI-H322M cells assessed as cell growth inhibition at 10 uM incubated for 48 hrs by sulforhodamine B assay relative to control; format: functional; procedure, shortened: as §1
A498 = experiment: Antiproliferative activity against human A498 cells assessed as cell growth inhibition at 10 uM incubated for 48 hrs by sulforhodamine B assay relative to control; format: functional; procedure, shortened: as §3
MDA-MB-435 = experiment: Antiproliferative activity against human MDA-MB-435 cells assessed as cell growth inhibition at 10 uM incubated for 48 hrs by sulforhodamine B assay relative to control; format: functional; procedure, shortened: as §1

logD at 1.417 h [1]	SMILES	inhibition at 10 µM (SF-539)	inhibition at 10 µM (MCF7)	inhibition at 10 µM (UO-31)	inhibition at 10 µM (PC-3)	inhibition at 10 µM (HCT-15)	inhibition at 10 µM (786-0)	inhibition at 10 µM (CCRF-CEM)	inhibition at 10 µM (OVCAR-5)	inhibition at 10 µM (SNB-75)	inhibition at 10 µM (NCI/ADR-RES)	inhibition at 10 µM (SK-MEL-2)	inhibition at 10 µM (KM12)	inhibition at 10 µM (NCI-H522)	inhibition at 10 µM (LOX IMVI)	inhibition at 10 µM (HT-29)	inhibition at 10 µM (SN12C)	inhibition at 10 µM (RPMI-8226)	inhibition at 10 µM (OVCAR-8)	inhibition at 10 µM (A549)	further results
1.95	Fc1ccccc1-c1cn2ccnc2c(-c2ccc3ncn(C4CCCCC4)c3c2)n1	4.51%	11.2%	22.9%	32.6%	6.18%	2.94%	22.5%	6.64%	29.7%	4.51%	10.5%	2.45%	17.8%	5.77%	7.26%	10.1%	42.4%	14.1%	9.1%	inhibition at 10 µM (NCI-H226): 28.6%; inhibition at 10 µM (SW-620): 9.53%; inhibition at 10 µM (RXF 393): 12.3%; inhibition at 10 µM (HOP-92): 37%; inhibition at 10 µM (M14): 2.92%; inhibition at 10 µM (HCT-116): 25.8%; inhibition at 10 µM (NCI-H460): 8.1%; inhibition at 10 µM (NCI-H23): 4.16%
2	c1ccc(Cn2cnc3ccc(-c4nc(-c5cccc6ccccc56)cn5ccnc45)cc32)cc1	4.22%	29.2%	31.3%	31.4%	8.2%	12.4%	6.22%	1.83%	16.2%	5.83%	16.9%	11%	29.3%	16.5%	18.6%	5.62%	26.9%	6.22%	7.31%	inhibition at 10 µM (NCI-H322M): 1.34%; inhibition at 10 µM (A498): 6.74%; inhibition at 10 µM (HOP-92): 42.5%; inhibition at 10 µM (M14): 4.41%; inhibition at 10 µM (HCT-116): 32.9%; inhibition at 10 µM (NCI-H460): 3.8%; inhibition at 10 µM (NCI-H23): 10.4%
1.9	c1cn2cc(-c3ccc4c(c3)ncn4C3CCCCC3)nc(-c3ccc4ncn(C5CCCCC5)c4c3)c2n1	35.7%	19.1%	25.6%	45%	35.6%	25.8%	46.1%	1.44%	24.8%	27%	13.7%	30.6%	28.5%	25.9%	58.2%	20.5%	70.8%	42.6%	25.3%	inhibition at 10 µM (NCI-H226): 18.8%; inhibition at 10 µM (A498): 16.3%; inhibition at 10 µM (RXF 393): 37.4%; inhibition at 10 µM (MDA-MB-435): 7.38%; inhibition at 10 µM (M14): 6.98%; inhibition at 10 µM (HCT-116): 29.1%; inhibition at 10 µM (NCI-H460): 11.9%; inhibition at 10 µM (NCI-H23): 20.5%
